Measurements from ChEMBL document CHEMBL1687913, “Structure-activity relationship, conformational and biological studies of temporin L analogues” (J Med Chem, 2011).
In brackets after ≈: the same amount, converted by molar mass. Where a SMILES comes first, the peptide text is derived from it. [ ]: non-standard residue; d: D form. Orn = NCCC[C@H](N)C(=O)O

Assays:
[1] = Toxicity in human erythrocytes assessed as hemolysis at 6 uM after 40 mins; format: cell-based, Erythrocyte; settings: read-out: Activity
Outline: (§1)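 Human red blood cells suspended in 0.9% (w/v) NaCl and incubated 40 min at 37 °C with gentle mixing with serial 2-fold peptide dilutions (peptide predissolved in 20% ethanol). Spun 5 min at 900g; supernatant read at 415 nm. Cells lysed in distilled water set the 100% lysis reference.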

Acinetobacter baumannii = assay: Antibacterial activity against Acinetobacter baumannii ATCC 19606 after 18 to 20 hrs by microbroth dilution method; format: functional
Outline: (§2)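 CLSI microbroth dilution, adapted. Mid-log bacteria, 2 × 10^6 CFU/mL in Mueller-Hinton broth, mixed 1:1 with MH broth holding peptide in serial 2-fold dilutions in 20% ethanol (0.75-48 μM). Incubated 18-20 h at 37 °C; growth read as A600. MIC is the lowest concentration giving 100% growth inhibition.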

[2] = Toxicity in human erythrocytes assessed as hemolysis at 24 uM after 40 mins; format: cell-based, Erythrocyte; settings: read-out: Activity; outline: as §1
Escherichia coli [3] = assay: Antibacterial activity against Escherichia coli ATCC 25922 after 18 to 20 hrs by microbroth dilution method; format: functional; outline: as §2
Saccharomyces cerevisiae = assay: Antifungal activity against Saccharomyces cerevisiae after 18 to 20 hrs by microbroth dilution method; format: functional
Outline: (§3)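 Yeasts tested by adapted CLSI microbroth dilution in Winge medium. Peptide given in serial 2-fold dilutions (0.75-48 μM, made in 20% ethanol). Incubation 18-20 h at 30 °C, read at A600. MIC taken as the concentration giving complete (100%) growth inhibition.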

Streptococcus pyogenes = assay: Antibacterial activity against Streptococcus pyogenes ATCC 21547 after 18 to 20 hrs by microbroth dilution method; format: functional; outline: as §2
Staphylococcus aureus [4] = assay: Antibacterial activity against Staphylococcus aureus Cowan I after 18 to 20 hrs by microbroth dilution method; format: functional; outline: as §2
Candida albicans = assay: Antifungal activity against Candida albicans ATCC 10231 after 18 to 20 hrs by microbroth dilution method; format: functional; outline: as §3
Acinetobacter junii = assay: Antibacterial activity against […] Acinetobacter junii RT-4 after 18 to 20 hrs by microbroth dilution method; format: functional; outline: as §2
Priestia megaterium = assay: Antibacterial activity against Bacillus megaterium Bm11 after 18 to 20 hrs by microbroth dilution method; format: functional; outline: as §2
Enterococcus faecalis = assay: Antibacterial activity against Enterococcus faecalis ATCC 29212 after 18 to 20 hrs by microbroth dilution method; format: functional; outline: as §2
[5] = system: Yersinia pseudotuberculosis; assay: Antibacterial activity against Yersinia pseudotuberculosis YPIII after 18 to 20 hrs by microbroth dilution method; format: functional
Outline: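 Broth microdilution adapted from CLSI. Mid-log bacteria at 2 × 10^6 CFU/mL in Mueller-Hinton broth were mixed 1:1 with MH broth containing peptide in serial 2-fold dilutions (peptide in 20% ethanol), 0.75-48 μM. Plates were incubated 18-20 h at 37 °C and growth was read as A600. MIC is the concentration giving 100% growth inhibition.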

[6] = Toxicity in human erythrocytes assessed as hemolysis at 12 uM after 40 mins; format: cell-based, Erythrocyte; settings: read-out: Activity; outline: as §1
Staphylococcus capitis = assay: Antibacterial activity against Staphylococcus capitis after 18 to 20 hrs by microbroth dilution method; format: functional; outline: as §2
[7] = Toxicity in human erythrocytes assessed as hemolysis at 3 uM after 40 mins; format: cell-based, Erythrocyte; settings: read-out: Activity; outline: as §1
[8] = system: Staphylococcus epidermidis; assay: Antibacterial activity against Staphylococcus epidermidis ATCC 12228 after 18 to 20 hrs by microbroth dilution method; format: functional; outline: as §2
[9] = system: Schizosaccharomyces pombe; assay: Antifungal activity against Schizosaccharomyces pombe after 18 to 20 hrs by microbroth dilution method; format: functional; outline: as §3
Pseudomonas aeruginosa [10] = assay: Antibacterial activity against Pseudomonas aeruginosa ATCC 15692 after 18 to 20 hrs by microbroth dilution method; format: functional; outline: as §2
[11] = Toxicity in human erythrocytes assessed as hemolysis at 1.5 uM after 40 mins; format: cell-based, Erythrocyte; settings: read-out: Activity; outline: as §1
Escherichia coli [12] = assay: Antibacterial activity against Escherichia coli D21 after 18 to 20 hrs by microbroth dilution method; format: functional; outline: as §2
Staphylococcus aureus [13] = assay: Antibacterial activity against Staphylococcus aureus ATCC 25923 after 18 to 20 hrs by microbroth dilution method; format: functional; outline: as §2
Pseudomonas syringae = assay: Antibacterial activity against Pseudomonas syringae pv tobaci after 18 to 20 hrs by microbroth dilution method; format: functional; outline: as §2
Pseudomonas aeruginosa [14] = assay: Antibacterial activity against Pseudomonas aeruginosa ATCC 27853 after 18 to 20 hrs by microbroth dilution method; format: functional; outline: as §2

Structure (SMILES) | hemolysis at 40 min, 6 µM [1] | MIC (Acinetobacter baumannii) | hemolysis at 40 min, 24 µM [2] | MIC (Escherichia coli [3]) | MIC (Saccharomyces cerevisiae) | MIC (Streptococcus pyogenes) | MIC (Staphylococcus aureus [4]) | MIC (Candida albicans) | MIC (Acinetobacter junii) | MIC (Priestia megaterium) | MIC (Enterococcus faecalis) | MIC [5] | hemolysis at 40 min, 12 µM [6] | MIC (Staphylococcus capitis) | MIC [8] | MIC [9] | MIC (Pseudomonas aeruginosa [10]) | MIC (Escherichia coli [12]) | MIC (Staphylococcus aureus [13]) | MIC (Pseudomonas syringae) | also measured
CC[C@H](C)[C@H](NC(=O)[C@H](CCCNC(=N)N)NC(=O)CNC(=O)[C@H](CC(C)C)NC(=O)[C@H](Cc1ccccc1)NC(=O)[C@H](CCCCN)NC(=O)[C@H](CO)NC(=O)[C@H](Cc1ccccc1)NC(=O)[C@H](Cc1c[nH]c2ccccc12)NC(=O)[C@@H]1CCCN1C(=O)[C@H](CC(C)C)NC(=O)[C@@H](N)Cc1ccccc1)C(=O)N[C@@H](CC(C)C)C(N)=O (H-FLPWFSKFLGRIL-NH2) | 19% | 12 µM (≈ 19.5 µg/mL) | 93% | 12 µM (≈ 19.5 µg/mL) | 12 µM (≈ 19.5 µg/mL) | 6 µM (≈ 9.74 µg/mL) | 3 µM (≈ 4.87 µg/mL) | 12 µM (≈ 19.5 µg/mL) | 12 µM (≈ 19.5 µg/mL) | 3 µM (≈ 4.87 µg/mL) | 12 µM (≈ 19.5 µg/mL) | 6 µM (≈ 9.74 µg/mL) | 64% | 3 µM (≈ 4.87 µg/mL) | 3 µM (≈ 4.87 µg/mL) | 6 µM (≈ 9.74 µg/mL) | > 48 µM | 24 µM (≈ 39 µg/mL) | 3 µM (≈ 4.87 µg/mL) | 12 µM (≈ 19.5 µg/mL) | hemolysis at 40 min, 3 µM [7]: 9%; hemolysis at 40 min, 1.5 µM [11]: 4%
CC[C@@H](C)[C@@H](NC(=O)[C@H](N)CC(C)C)C(=O)N[C@H](CCCNC(=N)N)C(=O)NCC(=O)N[C@H](CC(C)C)C(=O)N[C@H](Cc1ccccc1)C(=O)N[C@H](CCCCN)C(=O)N[C@H](CO)C(=O)N[C@H](Cc1ccccc1)C(=O)N[C@H](Cc1c[nH]c2ccccc12)C(=O)N[C@H](CCC(N)=O)C(=O)N[C@@H](C(=O)N[C@H](Cc1ccccc1)C(N)=O)C(C)C | – | 6 µM (≈ 9.84 µg/mL) | – | 12 µM (≈ 19.7 µg/mL) | > 48 µM | 6 µM (≈ 9.84 µg/mL) | 3 µM (≈ 4.92 µg/mL) | 12 µM (≈ 19.7 µg/mL) | 6 µM (≈ 9.84 µg/mL) | 1.5 µM (≈ 2.46 µg/mL) | 12 µM (≈ 19.7 µg/mL) | 24 µM (≈ 39.4 µg/mL) | – | 6 µM (≈ 9.84 µg/mL) | 6 µM (≈ 9.84 µg/mL) | 1.5 µM (≈ 2.46 µg/mL) | > 48 µM | 12 µM (≈ 19.7 µg/mL) | 12 µM (≈ 19.7 µg/mL) | 6 µM (≈ 9.84 µg/mL) | MIC (Pseudomonas aeruginosa [14]): > 48 µM
CC[C@H](C)[C@H](NC(=O)[C@H](CCCN)NC(=O)CNC(=O)[C@H](CC(C)C)NC(=O)[C@H](Cc1ccccc1)NC(=O)[C@H](CCCCN)NC(=O)[C@H](CO)NC(=O)[C@H](Cc1ccccc1)NC(=O)[C@H](Cc1c[nH]c2ccccc12)NC(=O)[C@H](CCC(N)=O)NC(=O)[C@@H](NC(=O)[C@@H](N)Cc1ccccc1)C(C)C)C(=O)N[C@@H](CC(C)C)C(N)=O (H-FVQWFSKFLG[Orn]IL-NH2) | 22% | 12 µM (≈ 19.2 µg/mL) | 89% | 12 µM (≈ 19.2 µg/mL) | 12 µM (≈ 19.2 µg/mL) | 24 µM (≈ 38.4 µg/mL) | 1.5 µM (≈ 2.4 µg/mL) | 6 µM (≈ 9.59 µg/mL) | 12 µM (≈ 19.2 µg/mL) | 1.5 µM (≈ 2.4 µg/mL) | 6 µM (≈ 9.59 µg/mL) | 3 µM (≈ 4.79 µg/mL) | 62% | 3 µM (≈ 4.79 µg/mL) | 3 µM (≈ 4.79 µg/mL) | 12 µM (≈ 19.2 µg/mL) | 24 µM (≈ 38.4 µg/mL) | 12 µM (≈ 19.2 µg/mL) | 3 µM (≈ 4.79 µg/mL) | 12 µM (≈ 19.2 µg/mL) | hemolysis at 40 min, 3 µM [7]: 7%; MIC (Pseudomonas aeruginosa [14]): 24 µM (≈ 38.4 µg/mL); hemolysis at 40 min, 1.5 µM [11]: 3%
CC[C@H](C)[C@H](NC(=O)[C@H](CCCNC(=N)N)NC(=O)[C@@H]1CCCN1C(=O)[C@H](CC(C)C)NC(=O)[C@H](Cc1ccccc1)NC(=O)[C@H](CCCCN)NC(=O)[C@H](CO)NC(=O)[C@H](Cc1ccccc1)NC(=O)[C@H](Cc1c[nH]c2ccccc12)NC(=O)[C@@H]1CCCN1C(=O)[C@@H](NC(=O)[C@@H](N)Cc1ccccc1)C(C)C)C(=O)N[C@@H](CC(C)C)C(N)=O | 4.5% | 48 µM (≈ 79.2 µg/mL) | 5% | 48 µM (≈ 79.2 µg/mL) | 12 µM (≈ 19.8 µg/mL) | 12 µM (≈ 19.8 µg/mL) | 24 µM (≈ 39.6 µg/mL) | 12 µM (≈ 19.8 µg/mL) | 12 µM (≈ 19.8 µg/mL) | 3 µM (≈ 4.95 µg/mL) | 48 µM (≈ 79.2 µg/mL) | 24 µM (≈ 39.6 µg/mL) | 5% | 12 µM (≈ 19.8 µg/mL) | 12 µM (≈ 19.8 µg/mL) | 12 µM (≈ 19.8 µg/mL) | > 48 µM | 24 µM (≈ 39.6 µg/mL) | 24 µM (≈ 39.6 µg/mL) | 24 µM (≈ 39.6 µg/mL) | hemolysis at 40 min, 3 µM [7]: 2%; MIC (Pseudomonas aeruginosa [14]): > 48 µM; hemolysis at 40 min, 1.5 µM [11]: 2%
